Test results: ChEMBL document CHEMBL1155247, “SAR and biological evaluation of SEN12333/WAY-317538: Novel alpha 7 nicotinic acetylcholine receptor agonist” (Bioorg Med Chem, 2009)
The source made the active and inactive calls. The rule behind the calls is not given here.

Tests used:
[1] = target: T1, Neuronal acetylcholine receptor subunit alpha-7 (Rattus norvegicus, UniProt Q05941); test: Agonist activity at rat alpha7 nAChR expressed in rat GH4C1 cells assessed as calcium flux by FLIPR assay; format: functional, cell-based, GH4-C1
T1 sequence (Q05941 whole entry): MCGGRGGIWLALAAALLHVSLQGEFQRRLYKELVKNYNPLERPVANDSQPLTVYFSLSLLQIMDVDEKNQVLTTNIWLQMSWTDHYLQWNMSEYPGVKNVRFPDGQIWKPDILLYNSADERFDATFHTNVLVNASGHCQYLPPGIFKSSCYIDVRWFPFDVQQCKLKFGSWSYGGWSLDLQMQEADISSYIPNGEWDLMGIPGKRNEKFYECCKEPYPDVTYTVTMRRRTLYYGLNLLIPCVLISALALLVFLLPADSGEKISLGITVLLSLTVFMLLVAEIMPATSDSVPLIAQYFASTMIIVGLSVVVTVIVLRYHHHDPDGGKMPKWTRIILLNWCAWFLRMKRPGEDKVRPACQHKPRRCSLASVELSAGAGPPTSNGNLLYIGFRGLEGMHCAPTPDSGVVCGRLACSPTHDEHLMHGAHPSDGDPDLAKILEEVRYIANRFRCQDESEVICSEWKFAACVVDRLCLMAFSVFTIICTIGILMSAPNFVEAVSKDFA
In short: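 GH4C1 cells stably expressing rat α7, 1 × 10^5 cells/well, cultured 24 h. Loaded 40 min at 37 °C with 4 µM Fluo-4-AM in HBSS-20 mM HEPES pH 7.4 with probenecid. FLIPR calcium flux read after first compound addition (1 min at 1 s, then every 30 s for 10 min). MAX–MIN signal normalized to positive control; EC50 by sigmoidal variable-slope fit.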

[2] = target: Histamine H3 receptor (Homo sapiens) (UniProt Q9Y5N1); test: Binding affinity to histamine H3 receptor expressed in HEK293 cells at 10 uM; format: cell-based
Chain of Histamine H3 receptor (Homo sapiens) (Q9Y5N1 whole entry): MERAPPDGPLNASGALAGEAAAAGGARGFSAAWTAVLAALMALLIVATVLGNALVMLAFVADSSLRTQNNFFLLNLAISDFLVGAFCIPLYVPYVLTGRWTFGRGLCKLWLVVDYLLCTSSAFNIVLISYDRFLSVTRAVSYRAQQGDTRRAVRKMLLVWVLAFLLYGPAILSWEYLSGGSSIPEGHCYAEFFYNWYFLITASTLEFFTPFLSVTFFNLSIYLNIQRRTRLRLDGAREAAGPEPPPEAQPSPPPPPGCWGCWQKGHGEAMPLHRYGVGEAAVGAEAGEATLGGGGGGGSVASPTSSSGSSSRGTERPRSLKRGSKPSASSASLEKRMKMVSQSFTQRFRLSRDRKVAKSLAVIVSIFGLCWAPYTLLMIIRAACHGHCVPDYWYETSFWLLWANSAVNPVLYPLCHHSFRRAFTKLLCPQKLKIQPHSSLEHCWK

[3] = target: hERG (KCNH2) (Homo sapiens, UniProt Q12809); test: Inhibition of human ERG expressed in CHO cells at 1 uM; format: cell-based; conditions: CHO cells expressing human ERG
Chain of hERG (KCNH2) (Q12809 whole entry): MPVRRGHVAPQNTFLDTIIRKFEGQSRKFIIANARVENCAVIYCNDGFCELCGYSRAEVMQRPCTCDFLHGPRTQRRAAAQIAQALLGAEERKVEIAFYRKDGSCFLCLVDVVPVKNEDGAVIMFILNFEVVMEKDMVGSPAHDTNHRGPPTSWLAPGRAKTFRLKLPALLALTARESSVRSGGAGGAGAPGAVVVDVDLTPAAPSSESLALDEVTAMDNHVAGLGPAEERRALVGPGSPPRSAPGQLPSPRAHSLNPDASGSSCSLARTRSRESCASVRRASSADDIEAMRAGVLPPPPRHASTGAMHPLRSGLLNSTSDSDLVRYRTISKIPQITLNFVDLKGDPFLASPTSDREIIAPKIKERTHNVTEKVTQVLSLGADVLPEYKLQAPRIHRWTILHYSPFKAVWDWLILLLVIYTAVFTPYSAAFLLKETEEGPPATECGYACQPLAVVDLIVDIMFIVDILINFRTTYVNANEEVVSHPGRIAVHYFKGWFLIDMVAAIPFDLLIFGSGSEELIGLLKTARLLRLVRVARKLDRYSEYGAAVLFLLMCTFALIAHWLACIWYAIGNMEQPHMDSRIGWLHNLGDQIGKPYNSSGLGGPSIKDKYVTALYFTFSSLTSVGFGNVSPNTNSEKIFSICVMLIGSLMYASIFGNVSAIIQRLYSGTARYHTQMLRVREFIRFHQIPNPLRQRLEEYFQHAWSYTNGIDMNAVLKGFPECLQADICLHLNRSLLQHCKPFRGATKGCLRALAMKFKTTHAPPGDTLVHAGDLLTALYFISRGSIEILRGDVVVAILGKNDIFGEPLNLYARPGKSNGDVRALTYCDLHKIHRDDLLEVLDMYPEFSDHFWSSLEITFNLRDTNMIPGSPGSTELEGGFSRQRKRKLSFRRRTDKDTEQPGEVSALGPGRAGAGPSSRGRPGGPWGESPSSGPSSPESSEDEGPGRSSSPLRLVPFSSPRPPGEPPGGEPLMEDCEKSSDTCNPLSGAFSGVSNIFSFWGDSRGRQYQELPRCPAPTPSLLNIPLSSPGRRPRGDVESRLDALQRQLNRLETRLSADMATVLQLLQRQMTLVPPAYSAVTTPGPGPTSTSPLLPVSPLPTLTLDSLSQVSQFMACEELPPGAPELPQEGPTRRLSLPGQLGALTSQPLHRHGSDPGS

[4] = Half life in Wistar rat at 10 mg/kg, ip; format: ADME, organism-based; parameters: dose 10 mg/kg, route intraperitoneal; conditions: in vivo
In short: (§1)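 Male Wistar rats, 6–8 weeks, 200–250 g, given a single 10 mg/kg ip dose at time 0. Plasma and brain were sampled at 0, 0.5, 1 and 3 h. Plasma was protein-precipitated with acetonitrile containing internal standard. Brain was homogenized and extracted with methanol. Analysis by LC–MS/MS; detection limits 1 ng/mL plasma and 10 ng/g brain.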

[5] = target: Acetylcholine receptor; alpha1/beta1/delta/gamma (Homo sapiens) (UniProt P02708+P07510+P11230+Q07001); test: Activity at alpha-1-beta-1-gamma-delta nAChR in human TE671 cells assessed as effect on membrane potential by FLIPR assay; format: cell-based; conditions: TE-671
In short: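 TE671 rhabdomyosarcoma cells, as endogenous muscle nAChR, were plated at 5 × 10^4 cells/well 24 h before assay. Loaded with membrane-potential dye in HBSS for 60 min at rt, then read on FLIPR with 10 s baseline before compound addition. First-addition signal taken as SUM of fluorescence, normalized to 1 µM epibatidine. EC50 from sigmoidal variable-slope fit.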

[6] = target: Neuronal acetylcholine receptor; alpha4/beta2 (Homo sapiens) (UniProt P17787+P43681); test: Inhibition of alpha4beta2 nAChR at 10 uM; format: protein-complex assay
[7] = Oral bioavailability in Wistar rat; format: ADME, organism-based; conditions: in vivo
[8] = system: Rattus norvegicus; test: Inhibition of MK-801-induced immediate working memory deficit in Long Evans rat at 1 to 10 mg/kg, ip after 48 hrs by novel-object recognition test
[9] = system: Rattus norvegicus; test: Inhibition of scopolamine-induced immediate working memory deficit in Wistar rat at 1 to 10 mg/kg, ip after 48 hrs by novel-object recognition test; format: functional, organism-based
[10] = target: T1, Neuronal acetylcholine receptor subunit alpha-7; test: Displacement of [3H]epibatidine from rat alpha7 nAChR expressed in rat GH4C1 cells; format: cell-based, GH4-C1
In short: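 Membranes from GH4C1 cells expressing rat α7 were incubated with 5 nM [3H]-epibatidine in 50 mM HEPES pH 7.4 with KCl, NaCl and MgCl2, for 1 h at 23 °C. Nonspecific binding defined with 300 µM nicotine. Bound ligand separated by GF/B filtration with five washes in ice-cold buffer.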

[11] = target: Neuronal acetylcholine receptor subunit alpha-7 (Rattus norvegicus) (UniProt Q05941); test: (§2) Activity at rat alpha7 nAChR expressed in rat GH4C1 cells by patch clamp technique; format: cell-based; conditions: GH4-C1
Chain of Neuronal acetylcholine receptor subunit alpha-7 (Rattus norvegicus) (Q05941 whole entry, the tested form may be a part): as the sequence (Q05941 whole entry) above
In short: (§3)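 GH4C1 cells stably expressing rat α7 were pretreated with 0.5 mM Na-butyrate for 2 days. Whole-cell clamp at −60 mV; pipette contained K-gluconate, EGTA, ATP. Agonist or acetylcholine applied by fast perfusion in HBSS + 10 mM HEPES as 500 ms pulses at 10 s intervals, sampled at 1 kHz. Peak amplitude and charge measured; EC50 from concentration–response curves.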

[12] = target: T1, Neuronal acetylcholine receptor subunit alpha-7; test: as §2; format: cell-based, GH4-C1; in short: as §3
[13] = system: Rattus norvegicus; test: Cognitive enhancing effect in Wistar rat assessed as minimized spontaneous decay of episodic memory at 3 mg/kg, ip after 24 hrs by novel-object recognition test
[14] = Ratio of drug level from brain to plasma in Wistar rat at 10 mg/kg, ip; format: ADME, organism-based; parameters: dose 10 mg/kg, route intraperitoneal; in short: as §1
[15] = Cmax in Wistar rat at 10 mg/kg, ip; format: ADME, organism-based; parameters: dose 10 mg/kg, route intraperitoneal; conditions: in vivo; in short: as §1
[16] = target: T2, 5-hydroxytryptamine receptor 3A (Homo sapiens) (UniProt P46098); test: Activity at human 5HT3 receptor expressed in human HEK293 cells assessed as calcium flux by FLIPR assay
T2 sequence (whole entry): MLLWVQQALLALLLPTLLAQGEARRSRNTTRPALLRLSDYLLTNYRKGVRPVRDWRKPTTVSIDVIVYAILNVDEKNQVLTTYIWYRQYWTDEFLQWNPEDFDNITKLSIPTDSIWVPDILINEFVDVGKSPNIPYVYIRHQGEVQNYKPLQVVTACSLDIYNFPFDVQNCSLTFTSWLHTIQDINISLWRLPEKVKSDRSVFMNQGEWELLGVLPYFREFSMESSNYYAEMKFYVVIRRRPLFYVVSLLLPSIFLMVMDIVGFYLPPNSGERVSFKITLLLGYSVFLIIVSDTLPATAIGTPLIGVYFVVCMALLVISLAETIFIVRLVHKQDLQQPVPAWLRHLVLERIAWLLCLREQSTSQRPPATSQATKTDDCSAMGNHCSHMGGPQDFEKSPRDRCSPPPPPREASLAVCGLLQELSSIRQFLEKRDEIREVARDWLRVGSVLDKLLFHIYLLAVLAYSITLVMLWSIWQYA

[17] = system: Rattus norvegicus; test: AUC (last) in Wistar rat at 10 mg/kg, ip; format: ADME, organism-based, Plasma; parameters: time 0 - last, dose 10 mg/kg, route intraperitoneal; conditions: in vivo; in short: as §1

| SMILES | EC50 [1] | further results |
| --- | --- | --- |
| CC(=O)N1CCN(CCCCC(=O)Nc2ccc(-c3cccnc3)cc2)CC1 | 2780 nM |  |
| COc1ccc(N2CCN(CCCCNC(=O)c3ccc(Br)cc3)CC2)c(OC)c1 | > 30000 nM |  |
| CC(=O)c1cccc(-c2ccc(NC(=O)CCCCN3CCCCC3)cc2)c1 | 990 nM |  |
| COc1ccc(N2CCN(CCCCNC(=O)c3ccc([N+](=O)[O-])cc3)CC2)c(OC)c1 | > 30000 nM |  |
| O=C(CCCCN1CCCCCC1)Nc1ccc(-c2cccnc2)cc1 | 540 nM |  |
| COc1ccccc1N1CCN(CCCCC(=O)Nc2ccc(-c3cccnc3)cc2)CC1 | 2470 nM |  |
| CC(C)Oc1ccccc1-c1ccc(NC(=O)CCCCN2CCCCC2)cc1 | 240 nM |  |
| CN(CCCCC(=O)Nc1ccc(-c2cccnc2)cc1)CCc1ccccn1 | 3270 nM |  |
| NC(=O)c1cccc(-c2ccc(NC(=O)CCCCN3CCCCC3)cc2)c1 | 90 nM |  |
| O=C(CCCCN1CCCCC1)Nc1ccc2c(c1)OCO2 | 10900 nM |  |
| COc1ccc(N2CCN(CCCCNC(=O)c3ccc(-c4ccccc4Cl)cc3)CC2)c(OC)c1 | 3110 nM |  |
| Cc1cccc(NC(=O)CCCCN2CCCCC2)c1 | > 30000 nM |  |
| COc1ccc(N2CCN(CCCCNC(=O)c3ccc(-c4ccccc4C)cc3)CC2)c(OC)c1 | 5770 nM |  |
| COc1ccc(N2CCN(CCCCNC(=O)c3ccc(-c4ccccc4F)cc3)CC2)c(OC)c1 | 6030 nM |  |
| Cl.O=C(CCCCN1CCOCC1)Nc1ccc(-c2cccnc2)cc1 | 1650 nM | Activity [2]: Active; inhibition at 1 µM [3]: 6%; half-life [4]: 48 min; Activity [5]: inactive; inhibition [6]: 45%; bioavailability [7]: 57%; inhibition [8]: Active; inhibition [9]: Active; Ki [10]: 260 nM; Emax [11]: 88%; EC50 [12]: 12000 nM; Activity [13]: Active; Kp [14]: 2.5; Cmax [15]: 244 ng/mL; Selectivity ratio [16]: inactive; AUC [17]: 347 ng·h/mL |
| O=C(CCCCN1CCCCC1)Nc1cccc(Br)c1 | 2070 nM |  |
| O=C(CCCCN1CCCCC1)Nc1ccc(-c2ccc(F)cc2F)cc1 | 160 nM |  |
| COc1ccc(N2CCN(CCCCNC(=O)c3ccc(-c4ccccn4)cc3)CC2)c(OC)c1 | 2840 nM |  |
| O=C(CCCCN1CCCCC1)Nc1ccc2ncccc2c1 | 5070 nM |  |
| CC(=O)N1CCCN(CCCCC(=O)Nc2ccc(-c3cccnc3)cc2)CC1 | 2660 nM |  |
| CC(=O)Nc1cccc(-c2ccc(NC(=O)CCCCN3CCCCC3)cc2)c1 | 120 nM |  |
| CCN(CC)C(=O)C1CCCN(CCCCC(=O)Nc2ccc(-c3cccnc3)cc2)C1 (stereo not drawn) | > 30000 nM |  |
| CN1CCN(CCCCC(=O)Nc2ccc(-c3cccnc3)cc2)CC1 | 3560 nM |  |
| COc1ccc(N2CCN(CCCCNC(=O)c3ccc(-c4ccccc4)cc3)CC2)c(OC)c1 | > 30000 nM |  |
| O=C(CCCCN1CCCCC1)Nc1ccc(-c2cccnc2)cc1 | 530 nM |  |
| COc1ccc(N2CCN(CCCCNC(=O)c3ccc(-c4ccccc4OC)cc3)CC2)c(OC)c1 | 2910 nM |  |
| O=C(CCCCN1CCCCC1)Nc1ccc(Br)cc1 | 1350 nM |  |
